# Measured values from ChEMBL document CHEMBL2010801, “Semisynthesis and antimicrobial activity of novel guttiferone-A derivatives” (Bioorg Med Chem, 2012).
# Active and inactive are the calls of the source. The calls are words filed in the database; no cut-off is given here.
# Tests used:
# Candida tropicalis = assay: Antifungal activity against Candida tropicalis ATCC 750 after 24 hrs by broth microdilution method; assay type: functional
# Outline: (§1)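 Broth microdilution in microplates with a serial dilution series of compounds. Amphotericin B served as the fungicidal control and fluconazole as the fungistatic control. Yeast plates were incubated at 37 °C for 24 h.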
# Staphylococcus aureus [1] = assay: Antimicrobial activity against Staphylococcus aureus ATCC 6538 after 24 hrs by broth microdilution method; assay type: functional; settings: ATCC 6538, 24 h
# Outline: (§2)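 Microplate broth microdilution with a serial dilution series of compounds, using chloramphenicol as the antibacterial control. Bacterial plates were incubated at 35 °C for 24 h.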
# Bacillus cereus = assay: Antimicrobial activity against Bacillus cereus ATCC 11778 after 24 hrs by broth microdilution method; assay type: functional; settings: ATCC 11778, 24 h; outline: as §2
# [2] = system: Staphylococcus epidermidis; assay: Antimicrobial activity against Staphylococcus epidermidis ATCC 12228 after 24 hrs by broth microdilution method; assay type: functional; settings: ATCC 12228, 24 h; outline: as §2
# [3] = system: Staphylococcus epidermidis; assay: Ratio of MIC100 for chloramphenicol to MIC100 of compound for Staphylococcus epidermidis ATCC 12228 after 24 hrs by broth microdilution method; assay type: functional
# Candida albicans = assay: Antifungal activity against Candida albicans ATCC 09548 after 24 hrs by broth microdilution method; assay type: functional; outline: as §1
# Cryptococcus neoformans = assay: Antifungal activity against Cryptococcus neoformans ATCC 90012 after 24 hrs by broth microdilution method; assay type: functional; outline: as §1
# Pseudomonas aeruginosa = assay: Antimicrobial activity against Pseudomonas aeruginosa ATCC 9027 after 24 hrs by broth microdilution method; assay type: functional; outline: as §2
# Staphylococcus aureus [4] = assay: Ratio of MIC100 for chloramphenicol to MIC100 of compound for Staphylococcus aureus ATCC 6538 after 24 hrs by broth microdilution method; assay type: functional
# Proteus mirabilis = assay: Antimicrobial activity against Proteus mirabilis ATCC 25933 after 24 hrs by broth microdilution method; assay type: functional; outline: as §2
# Salmonella typhimurium = assay: Antimicrobial activity against Salmonella typhimurium ATCC 14028 after 24 hrs by broth microdilution method; assay type: functional; settings: Salmonella enterica subsp. enterica serovar Typhimurium; outline: as §2
# Trichophyton tonsurans = assay: Antifungal activity against Trichophyton tonsurans after 48 hrs by broth microdilution method; assay type: functional
# Outline: (§3)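 Broth microdilution against filamentous fungi with serially diluted compounds. Amphotericin B (fungicidal) and fluconazole (fungistatic) were run as controls. Plates were incubated at 30 °C for 48 h.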
# Pichia kudriavzevii = assay: Antifungal activity against Candida krusei ATCC 6258 after 24 hrs by broth microdilution method; assay type: functional; outline: as §1
# Nannizzia gypsea = assay: Antifungal activity against Microsporum gypseum after 48 hrs by broth microdilution method; assay type: functional; outline: as §3
# Candida parapsilosis = assay: Antifungal activity against Candida parapsilosis ATCC 69548 after 24 hrs by broth microdilution method; assay type: functional; outline: as §1
# Nakaseomyces glabratus = assay: Antifungal activity against Candida glabrata ATCC 90030 after 24 hrs by broth microdilution method; assay type: functional; outline: as §1
# Escherichia coli = assay: Antimicrobial activity against Escherichia coli ATCC 25922 after 24 hrs by broth microdilution method; assay type: functional; outline: as §2
# [5] = Cytotoxicity against human PBMC after 48 hrs by MTT assay; assay type: cell-based; settings: PBMC (peripheral blood mononuclear cells)
# Outline: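 Normal human PBMC from healthy volunteers were isolated by Ficoll-Hypaque density gradient and seeded at 2.4 × 10⁶ cells/mL. Compounds were added at 100 to 0.06 and cells held 48 h at 37 °C, 5% CO₂. MTT was then added for 4 h, formazan dissolved in DMSO and A560 read. Untreated cells were taken as 100% viability. CC50 was obtained by linear regression.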
compound,measurement,setting,value
CC(C)=CCC[C@]1(C)[C@@H](CC=C(C)C)C[C@@]2(CC=C(C)C)C(=O)C(C(=O)c3ccc(OS(=O)(=O)c4ccc(C)cc4)c(OS(=O)(=O)c4ccc(C)cc4)c3)=C(O)[C@]1(CC=C(C)C)C2=O,MIC50,Candida tropicalis,inactive
same,MIC100,Candida tropicalis,inactive
same,MIC50,Staphylococcus aureus [1]; read-out: MIC50,43 µM
same,MIC,Staphylococcus aureus [1]; read-out: MIC100,2.74 µM
same,MIC50,Bacillus cereus,171 µM
same,MIC,Bacillus cereus; read-out: MIC100,21.9 µM
same,MIC50,[2],2740 µM
same,Ratio,[3],3.5
same,MIC50,Candida albicans,inactive
same,MIC100,Candida albicans,inactive
same,MIC100,Cryptococcus neoformans,inactive
same,MIC50,"Cryptococcus neoformans; ATCC 90012, 24 h",43.9 µM
same,MIC50,Pseudomonas aeruginosa,inactive
same,MIC100,Pseudomonas aeruginosa,inactive
same,Ratio,Staphylococcus aureus [4],4.39
same,MIC100,Proteus mirabilis,inactive
same,MIC50,Salmonella typhimurium,inactive
same,MIC50,Trichophyton tonsurans,inactive
same,MIC100,Trichophyton tonsurans,inactive
same,MIC50,Pichia kudriavzevii,inactive
same,MIC100,Pichia kudriavzevii,inactive
same,MIC50,Nannizzia gypsea,inactive
same,MIC100,Nannizzia gypsea,inactive
same,MIC50,Candida parapsilosis,inactive
same,MIC100,Candida parapsilosis,inactive
same,MIC50,Nakaseomyces glabratus,inactive
same,MIC100,Nakaseomyces glabratus,inactive
same,MIC50,Escherichia coli,inactive
same,MIC100,Escherichia coli,inactive
same,CC50 at 48 h,[5],> 113 µM
